# The list is not random: actives were taken first. Their share in the collection is about 1.1%.
# CAL PDZ FP-1: inhibitors of human CAL PDZ peptide binding; 300,000 compounds, 0.92% hits; purified CAL PDZ, TMR-peptide fluorescence polarization, 1 h; AID 602252; inhibition, % at 24.9 µM; Q9HD26;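 active means mean inhibition of at least 30% with at least half of replicates also reaching 30%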;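 further: 0% = DMSO neutral control and 100% = excess unlabeled competitor peptide PRC23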
# CAL PDZ FP-2: inhibitors of human CAL PDZ peptide binding; Q9HD26; purified CAL PDZ, TMR-peptide fluorescence polarization, 1 h; inhibition, % at 20 µM; 330,000 compounds, 0.02% hits;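 active means highest replicate inhibition of at least 40%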;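 further: plate controls were DMSO neutral control wells for no effect and unlabeled competitor peptide control wells for full effect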
#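 Assay system – tagged CAL PDZ protein CerCALP, purified · Timing – 1 h at RT · Compound – single point, 20 µM · Measured by – fluorescence polarization from S- and P-plane intensities, G-factor corrected · Evaluation – inhibition from polarization loss · Probe or stimulus – TMR reporter peptide T*-PRC34 · Buffer or medium – pH 7.4 phosphate-saline buffer, reducing agent, detergent, IgG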
# ERAP1 inh: inhibitors of human ERAP1 aminopeptidase; 340,000 compounds, 0.15% hits; Q9NZ08; recombinant ERAP1, Leu-AMC fluorescence, 60 min; inhibition, % at 10.7 µM;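 active means mean replicate inhibition of at least 30%, or all replicates individually reaching that 30% level; inactive means mean below 30% and not every replicate reaching it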;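 further: 0% = neutral control wells and 100% = L-leucinethiol positive control wells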
# Rin1-Abl PPI inh: inhibitors of human Rin1-Abl protein interaction; AID 588664; P00519+Q13671; inhibition, % at 7.35 µM; 360,000 compounds, 0.4% hits; TR-FRET Rin1/Abl binding, biochemical; in the data active means inhibition above about 5%, passing the limit was not always enough
# PDI inh: PDI (human) enzyme inhibition | PDI insulin aggregation turbidity, A650, 90 min | inhibition, % at 10 µM | 350,000 compounds, 0.052% hits | AID 588391;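 active means mean inhibition across replicates of 30% or more, whatever share of single replicates reach that level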
# Target sequence (P07237 whole entry, looked up): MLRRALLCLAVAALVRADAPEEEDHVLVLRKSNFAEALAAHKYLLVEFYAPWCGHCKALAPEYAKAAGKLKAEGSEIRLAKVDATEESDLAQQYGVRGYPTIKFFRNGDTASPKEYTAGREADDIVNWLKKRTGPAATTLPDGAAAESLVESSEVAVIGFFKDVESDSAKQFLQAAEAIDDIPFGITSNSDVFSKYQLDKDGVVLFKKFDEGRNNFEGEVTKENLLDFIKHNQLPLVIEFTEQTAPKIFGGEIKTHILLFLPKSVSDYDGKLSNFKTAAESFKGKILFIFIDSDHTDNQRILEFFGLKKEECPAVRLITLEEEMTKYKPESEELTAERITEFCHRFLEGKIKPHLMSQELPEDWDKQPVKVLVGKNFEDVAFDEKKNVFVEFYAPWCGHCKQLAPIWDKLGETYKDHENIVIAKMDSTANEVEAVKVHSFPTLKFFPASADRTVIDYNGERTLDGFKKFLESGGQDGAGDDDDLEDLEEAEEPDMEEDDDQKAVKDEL
# ERp5 inh: ERp5 (human) disulfide isomerase inhibition. Q15084. ERp5 insulin aggregation, absorbance 650 nm, 90 min. inhibition, % at 9.99 µM. 350,000 compounds, 0.05% hits;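 active means mean replicate inhibition above about 25%, with every replicate also reaching it, limit read from the data, passing the limit was not always enough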
# Numbers without * were called inactive; / = no result shown.
SMILES,CAL PDZ FP-1,CAL PDZ FP-2,ERAP1 inh,Rin1-Abl PPI inh,PDI inh,ERp5 inh
O=C(NCc1cccs1)c1ccncc1,74.4*,-1.0,/,1.6,-9.8,/
CC(Oc1ccccc1)C(=O)NCc1cccnc1 (centres undefined),-0.8,-1.9,-1.8,0.4,-2.4,3.0
COc1ccc(Cn2c(-c3ccco3)nc3oc4cc(OC)ccc4c(=O)c3c2=O)cc1,37.7*,-2.4,/,-0.1,2.8,/
COc1cc(CC(=O)NCC(C)(C)N2CCOCC2)cc(OC)c1OC,55.1*,-0.3,-5.8,-0.4,-4.0,-3.2
N#Cc1c(-c2ccccc2)nc(SCC(=O)N(c2ccccc2)c2ccccc2)[nH]c1=O,-8.4,-6.2,1.0,-3.4,14.5,-1.9
COc1ccc(-c2ccc(C3[C@H]4CNC[C@@H]3N4CC3CCOCC3)cc2)cc1 (some centres undefined),/,/,-3.9,/,/,5.3
CC(=O)Nc1ccc(C(=O)CN2C(=O)NC3(CCOc4ccccc43)C2=O)c(F)c1 (centres undefined),39.6*,-1.0,3.3,-2.2,3.1,-2.0
CCC(=O)Nc1ccc(S(=O)(=O)NCc2ccco2)cc1,-1.5,144.0*,-1.1,0.3,-2.8,0.9
COC(=O)c1cc(S(=O)(=O)N2CCN(c3ccccc3F)CC2)c[nH]1,-3.8,-2.6,-3.9,3.0,-2.6,6.4
COC(=O)C[C@H]1C=C[C@H](NS(=O)(=O)c2ccc(OC)cc2)[C@@H](CO)O1,/,/,0.6,/,/,12.9
C/C=C/c1ccccc1[C@H]1[C@@H](CO)N(C(=O)NC2CCCCC2)[C@H]1C#N,/,/,-2.8,/,/,-0.6
C[C@H](CO)N1C[C@H](C)[C@H](CN(C)S(=O)(=O)c2ccc(F)cc2)OCc2ccccc2-c2ccccc2C1=O,/,/,3.0,/,/,-0.9
CCN(CC)c1nc(Nc2ccccc2)nc(Oc2ccc(=O)[nH]n2)n1,/,-2.8,/,-1.4,-4.8,/
CN(C)C(=O)C[C@H]1C[C@H]2c3cc(NS(=O)(=O)c4ccccc4)ccc3O[C@H]2[C@H](CO)O1,/,/,-3.8,/,/,-3.6
O=C(O)c1ccc(N/N=C/c2ccc(-c3ccc(Br)cc3)o2)cc1,-1.5,-3.7,-2.1,11.9*,-7.5,-4.8
CNC(=O)c1cccc(NC(=O)CCCNC(=O)c2ccc(Cl)cc2)c1,65.6*,-1.5,0.7,0.3,15.7,4.6
O=C1CC2c3ccccc3C1C1C(=O)N(Cc3ccccc3)C(=O)C21 (centres undefined),34.9*,-0.8,-0.4,-4.0,2.9,2.2
COc1cc(C(=O)NCC2CCCCC2)cc(OC)c1OC,65.3*,-1.5,4.7,1.3,-3.1,-0.8
CCOC(=O)C1(Cc2ccc(Cl)cc2)CCN(C(=O)CCc2cnccn2)CC1,-1.1,0.6,-5.0,1.6,13.3,-2.4
O=C(CNS(=O)(=O)c1ccc([N+](=O)[O-])cc1)N/N=C\c1ccc(O)cc1,-2.3,-0.7,-0.5,0.7,-5.2,-0.3
C[C@@H]1CCCCO[C@@H](CN(C)Cc2ccccc2)[C@H](C)CN([C@@H](C)CO)C(=O)c2cc(NS(=O)(=O)c3ccc(Cl)cc3)ccc2O1,/,/,-0.1,/,/,2.8
O=C1C=CC(=O)N1c1ccc2c(c1)Cc1cc(F)ccc1-2,-1.9,-0.2,-1.6,0.7,0.5,-6.6
CC[n+]1ccccc1/C=C1\Sc2ccc(C)cc2N1C,-2.6,0.6,74.2*,-10.2,14.9,3.8
CCN1[C@@H]2c3ccc(-c4ccccc4)c(=O)n3C[C@@H]2[C@@H](CO)[C@@H]1C(=O)NCC(F)(F)F,/,/,-0.5,/,/,37.3*
Cc1ccc(C)c(NC(=O)CSc2c(C)n[nH]c2C)c1,61.3*,15.7,-0.6,-0.8,0.0,7.4
O=C(Nc1ccc(Cl)cc1)N[C@@H]1CC[C@@H](CCn2cc(Cc3ccccc3)nn2)O[C@H]1CO,/,/,1.0,/,/,-4.8
Cc1c(C(=O)C(=O)NCCCn2ccnc2)c2ccccc2n1C,35.6*,-1.4,-1.4,-2.9,-6.0,0.2
COc1ccc(Cc2nc3ccc(C(=O)N(C)CCO)cc3o2)cc1,3.7,1.6,-0.3,2.1,6.6,1.5
CCOC(=O)C1=C(C)NC(C)=C(C(=O)OCC)C1C(=O)OCC(=O)NCc1ccccc1OC,87.9*,-0.5,4.4,1.2,-3.2,2.3
CCC(=O)N(C)C[C@H]1Oc2ncc(-c3ccc(F)cc3)cc2C(=O)N([C@@H](C)CO)C[C@H]1C,/,/,0.9,/,/,11.5

# Screening results as filed in PubChem BioAssay.
